The source made the active and inactive calls. The calls are words filed in the database; no cut-off is given here.

In ChEMBL document CHEMBL4376838, “Discovery of Novel Celastrol Derivatives as Hsp90-Cdc37 Interaction Disruptors with Antitumor Activity” (J Med Chem, 2019) one finds inhibition, IC50 and Activity data, which are given here for 1 molecule.

Assay [1] has as its target T1, Hsp90 co-chaperone Cdc37 (Homo sapiens) (UniProt Q16543).
T1 sequence (whole entry): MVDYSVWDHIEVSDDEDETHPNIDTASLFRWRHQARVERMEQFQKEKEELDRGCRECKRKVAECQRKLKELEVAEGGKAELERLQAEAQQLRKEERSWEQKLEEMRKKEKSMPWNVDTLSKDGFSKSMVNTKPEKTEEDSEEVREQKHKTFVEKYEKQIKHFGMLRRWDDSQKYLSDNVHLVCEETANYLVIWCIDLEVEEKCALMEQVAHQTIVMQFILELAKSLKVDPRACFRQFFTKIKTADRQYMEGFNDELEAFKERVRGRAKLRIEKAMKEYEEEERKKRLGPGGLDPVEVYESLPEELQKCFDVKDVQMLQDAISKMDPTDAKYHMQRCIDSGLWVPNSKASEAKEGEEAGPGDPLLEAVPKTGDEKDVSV
In words: Inhibition of Cdc37 in human A549 cells assessed as disruption of HSP90 alpha-Cdc37 interaction by measuring decrease in Cdc37 protein level at 5 uM incubated for 6 hrs by immunoprecipitation based immunoblot analysis. The format is cell-based. In a few lines: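 A549 cells (5×10^5 per 6 cm dish) were grown 24 h, then treated with 5 μM compound or DMSO for 6 h. Lysates were immunoprecipitated with Hsp90α antibody, and co-precipitated Cdc37 and Hsp90 were detected by Western blot. Mean ± SD, n = 3.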

A further assay deals with HepG2. In words: Antiproliferative activity against human HepG2 cells assessed as inhibition of cell growth incubated for 48 hrs by MTT assay. Format: functional, cell-based. As to conditions: HepG2, 48 h. In a few lines:
(§1)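 MTT read-out. Cells seeded at 5.0 × 10⁴ cells/ml and cultured 24 h, then exposed to the drug over a range of concentrations for 48 h, with matching DMSO as control. MTT (5 mg/ml) added for 4 h, supernatant removed, formazan dissolved in DMSO, OD read at 570 nm. Run in triplicate, mean ± SD (n = 3).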

The test system of the next assay is MCF7. In words: Antiproliferative activity against human MCF7 cells assessed as inhibition of cell growth incubated for 48 hrs by MTT assay. The format is functional, cell-based. Particulars: MCF7, 48 h. In a few lines: as §1
Assay [2] concerns A549. In words: Induction of apoptosis in human A549 cells assessed as necrotic cells at 1.2 uM incubated for 48 hrs by Annexin V-FITC and PI staining based flow cytometric analysis (reference value: 1.0%). Format: functional. Summed up: (§2)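 A549 cells (4×10^5 per 6 cm dish) cultured 24 h, then treated 48 h with compound or DMSO. Cells gently harvested, washed twice in cold PBS, resuspended in binding buffer with Annexin V and PI, stained 15 min at room temperature in the dark, analysed by flow cytometry. Mean ± SD, n = 3.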

The nature of assay [3]: Binding affinity to GSH in PBS at 100 uM assessed as reduction in absorption at 440 nm incubated up to 30 mins by UV absorption analysis. In a few lines:
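Compound (100 μM) mixed with GSH (100 μM), Cdc37 (1.5 μM) or Hsp90 (1.5 μM) in PBS containing 1% DMSO, incubated at 37 °C for 0, 5, 15 and 30 min. UV spectra scanned 200-500 nm, with absorbance at 440 nm compared against the 0 min value (A/A0). Mean ± SD, n = 3.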

In assay [4] the test system is A549. In words: Induction of morphological apoptosis in human A549 cells assessed as decrease in cell density incubated for 48 hrs by Hoechst 33342 and PI staining based fluorescence microscopic method. Format: functional. Summed up: (§3)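 A549 cells (4×10^5 per 6 cm dish) were grown 24 h, then exposed to compound at the indicated concentrations or DMSO for 48 h. After PBS washes, cells were stained with Hoechst 33342 (10 µg/ml) plus PI for 5 min at room temperature in the dark and imaged by fluorescence microscopy for nuclear morphology.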

Assay [5] deals with A549. In words: Induction of apoptosis in human A549 cells assessed as early apoptotic cells at 1.2 uM incubated for 48 hrs by Annexin V-FITC and PI staining based flow cytometric analysis (reference value: 0.5%). The format is functional. In a few lines:
as §2

Assay [6] has as its system A549. In words: Induction of cell cycle arrest in human A549 cells assessed as accumulation at G1 phase at 0.4 uM incubated for 24 hrs by PI staining based flow cytometric analysis (reference value: 60.14%). Format: functional. Summed up: (§4)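 A549 cells (4×10^5 per 6 cm dish) were grown 24 h, then exposed to compound (0.2, 0.4, 0.8 μM) or DMSO for 24 h. Cells fixed in 75% ethanol at −20 °C for at least 12 h, treated with RNase A at 37 °C for 30 min, then stained with PI for 15 min in the dark. Analysed by flow cytometry, mean ± SD, n = 3.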

In assay [7] the test system is A549. In words: Induction of apoptosis in human A549 cells assessed as late apoptotic cells at 1.2 uM incubated for 48 hrs by Annexin V-FITC and PI staining based flow cytometric analysis (reference value: 3.0%). Format: functional. In a few lines:
as §2

The target in assay [8] is T1, Hsp90 co-chaperone Cdc37 (Homo sapiens). In words: Binding affinity to Cdc37 in human A549 cells assessed as inhibition of HSP90-Cdc37 interaction by measuring decrease in Bcl2 protein level at 1.25 to 5 uM incubated for 12 hrs by Western blot analysis. Format: cell-based. In a few lines: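 A549 cells (5×10^5 per 6 cm dish) were allowed to settle 12 h, then treated with DMSO or compound at the indicated concentrations for 12 h. Lysates were adjusted to 3 mg/ml protein by BCA and resolved on 10% SDS-PAGE, then Western blotted. β-actin or Hsp90 served as the loading control. Three separate experiments, mean ± SD.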

For assay [9], the system named is A549. In words: Induction of mitochondrial membrane potential loss in human A549 cells assessed as cells with hyperpolarized mitochondria by measuring decrease in J-aggregates red fluorescence intensity at 0.4 uM incubated for 24 hrs by JC1 staining based fluorescence microscopic method (reference value: 98.4%). The format is functional. Set-up: scale not given: the % may be the effect or the level left.

Assay [10] deals with A549. In words: Induction of mitochondrial membrane potential loss in human A549 cells assessed as cells with depolarized mitochondria by measuring increase in J-monomer green fluorescence intensity at 0.8 uM incubated for 24 hrs by JC1 staining based fluorescence microscopic method (reference value: 1.5%). The format is functional.
Assay [11] deals with T1, Hsp90 co-chaperone Cdc37 (Homo sapiens). In words: Binding affinity to Cdc37 in human A549 cells assessed as inhibition of HSP90-Cdc37 interaction by measuring decrease in Akt phosphorylation level at 5 uM incubated for 12 hrs by Western blot analysis. The format is cell-based. In a few lines:
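A549 cells seeded 5×10^5 per 6 cm dish, grown 12 h, then exposed to compound or DMSO for 12 h. Lysates adjusted to 3 mg/ml protein (BCA), run on 10% SDS-PAGE, immunoblotted for p-Akt and Cdk4. Band levels quantified against Hsp90 loading control. Three separate experiments, mean ± SD.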

Assay [12] deals with A549. In words: Induction of mitochondrial membrane potential loss in human A549 cells assessed as cells with hyperpolarized mitochondria by measuring decrease in J-aggregates red fluorescence intensity at 0.8 uM incubated for 24 hrs by JC1 staining based fluorescence microscopic method (reference value: 98.4%). The format is functional. The arrangement: scale not given: the % may be the effect or the level left.

Assay [13] deals with A549. In words: Induction of morphological apoptosis in human A549 cells assessed as increase in cells with nuclear fragmentation at 0.3 to 1.2 uM incubated for 48 hrs by Hoechst 33342 and PI staining based fluorescence microscopic method. Format: functional, cell-based. Summed up:
as §3

The subject of assay [14] is A549. In words: Induction of cell cycle arrest in human A549 cells assessed as accumulation at S phase at 0.2 uM incubated for 24 hrs by PI staining based flow cytometric analysis (reference value: 27.59%). Format: functional. In a few lines:
as §4

For the molecule `CC1=C(O)C(=O)C=C2C1=CC=C1[C@@]2(C)CC[C@@]2(C)[C@@H]3C[C@](C)(C(=O)OCCCOC(=O)/C=C(\C#N)c4ccc(F)cc4)CC[C@]3(C)CC[C@]12C`, the inhibition entry in assay [1], in assay [8] and in assay [11] was “Active” each time. The IC50 was determined as 0.94 µM with HepG2 and 0.64 µM in the assay with MCF7. In addition, the Activity with A549 [2] was 8.2%; in the assay on A549 [4], “Dose-dependent effect”; in the assay on A549 [5] it was 7.4%; with A549 [6], 67.51%; in the assay on A549 [7], 25.2%; in the assay on A549 [9], 80%. Also, the results for the Activity with A549 [10], with A549 [12] and with A549 [14] were 26.2%, 72.8% and 26.39%, respectively. Further, the outcome (in [3]; in the assay on A549 [13]) was Active.
